# Data reported in ChEMBL document CHEMBL1137567, “First example of phosphoramidate approach applied to a 4'-substituted purine nucleoside (4'-azidoadenosine): conversion of an inactive nucleoside to a submicromolar compound versus hepatitis C virus” (J Med Chem, 2007).
# Assays:
# [1] = Cytotoxicity activity against Huh7 cells by WST assay; type: cell-based, Huh-7; details: human
# Outline: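 Cytotoxicity was read out as the CC50, the concentration lowering cell viability by 50%, from a WST viability readout. Cells were the HCV replicon cell line 2209-23, derived from Huh-7 and carrying a stable genotype 1b bicistronic replicon with a renilla luciferase reporter.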
# Hepatitis C virus = assay: Inhibition of HCV 1b in Huh7 cells by replicon assay; type: functional, organism-based, Hepacivirus hominis; details: Huh-7
# Outline: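 Huh-7-derived line 2209-23 stably carrying a bicistronic HCV genotype 1b replicon with a renilla luciferase reporter. Replication was read out by the reporter. The EC50 is the concentration reducing HCV replication by 50%.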
Structure (SMILES),EC50 (Hepatitis C virus) [µM],CC50 [1] [µM]
CCOC(=O)[C@H](C)NP(=O)(OC[C@@]1(N=[N+]=[N-])O[C@@H](n2cnc3c(N)ncnc32)[C@H](O)[C@@H]1O)Oc1cccc2ccccc12 (some centres undefined),0.59,> 100
C[C@H](NP(=O)(OC[C@@]1(N=[N+]=[N-])O[C@@H](n2cnc3c(N)ncnc32)[C@H](O)[C@@H]1O)Oc1ccccc1)C(=O)OCc1ccccc1 (some centres undefined),4,> 100
C[C@H](NP(=O)(OC[C@@]1(N=[N+]=[N-])O[C@@H](n2cnc3c(N)ncnc32)[C@H](O)[C@@H]1O)Oc1cccc2ccccc12)C(=O)OCc1ccccc1 (some centres undefined),0.22,> 100

# Second part, led by results:
EC50 (Hepatitis C virus) [µM],Structure (SMILES),CC50 [1] [µM]
> 100,C[C@H](NP(=O)(OC[C@@]1(N=[N+]=[N-])O[C@@H](n2cnc3c(N)ncnc32)[C@H](O)[C@@H]1O)Oc1ccccc1)C(=O)OC(C)(C)C (some centres undefined),> 100
1.5,CCOC(=O)[C@H](C)NP(=O)(OC[C@@]1(N=[N+]=[N-])O[C@@H](n2cnc3c(N)ncnc32)[C@H](O)[C@@H]1O)Oc1ccccc1 (some centres undefined),> 100
> 100,[N-]=[N+]=N[C@]1(CO)O[C@@H](n2cnc3c(N)ncnc32)[C@H](O)[C@@H]1O,> 100
> 100,C[C@H](NP(=O)(OC[C@@]1(N=[N+]=[N-])O[C@@H](n2cnc3c(N)ncnc32)[C@H](O)[C@@H]1O)Oc1cccc2ccccc12)C(=O)OC(C)(C)C (some centres undefined),> 100
